Compound activity as filed in PubChem BioAssay.
TMEM16A act: activates or potentiates the mouse TMEM16A chloride channel. Q8BHY3. HEK293 TMEM16A/YFP-H148Q/I152L, iodide quench fluorescence; hits give low values. B-score at 10 µM. hit rate 0.3% among 340,000. AID 623877;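 active = fluorescence-ratio B-score plate-corrected deviation score at least 3 library SD below zero, with starting fluorescence score within 5 deviations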;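 also: channel opened by trigger with iodide after compound preincubation; score built on the fluorescence ratio of max minus min over baseline; more negative score means more quench and so TMEM16A activation or potentiation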
VIM-2 inhibitor: inhibitors of Pseudomonas aeruginosa VIM-2 metallo-beta-lactamase; purified VIM-2, nitrocefin hydrolysis, epi-absorbance fluorescence; inhibition, % at 5.6 µM; hit rate 0.89% among 290,000; AID 1527;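 active = inhibition above the mean of all tested compounds plus 3 SD, cutoff set per screening run, cut at about 7.5% in these data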;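 also: red hydrolysis product quenches plate fluorescence so inhibitors raise well fluorescence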
IMP-1 inh: blocks Pseudomonas aeruginosa IMP-1 metallo-beta-lactamase. purified IMP-1, nitrocefin hydrolysis, epi-absorbance fluorescence. inhibition, % at 5.6 µM. hit rate 0.45% among 290,000. AID 1556;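 active = inhibition above the mean plus 3 SD of all compounds in the same screening run, cut at about 4.5% in these data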
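Material – recombinant IMP-1 enzyme, purified · Amount – IMP-1 0.2 nM before substrate addition · Medium – HEPES buffer pH 7.1 with ZnSO4 and Brij 35 · Timing – 25 °C, 15 min preincubation, 25 min reaction · Measured by – plate fluorescence quenching by hydrolysis product, ex 480/em 530 nm · Read-out – percent enzyme inhibition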
CHT allo act: allosteric activators of human choline transporter CHT | Q9GZV3 | CHT-expressing cells, membrane potential dye, choline EC20; hits give high values; LV-AA mutant CHT in HEK293 cells | B-score at 10 µM | hit rate 0.49% among 310,000;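 active = initial fluorescence not abnormally high and integrated response B-score, plate-corrected, over 3 SD above library mean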
Target sequence (Q9GZV3 whole entry, looked up): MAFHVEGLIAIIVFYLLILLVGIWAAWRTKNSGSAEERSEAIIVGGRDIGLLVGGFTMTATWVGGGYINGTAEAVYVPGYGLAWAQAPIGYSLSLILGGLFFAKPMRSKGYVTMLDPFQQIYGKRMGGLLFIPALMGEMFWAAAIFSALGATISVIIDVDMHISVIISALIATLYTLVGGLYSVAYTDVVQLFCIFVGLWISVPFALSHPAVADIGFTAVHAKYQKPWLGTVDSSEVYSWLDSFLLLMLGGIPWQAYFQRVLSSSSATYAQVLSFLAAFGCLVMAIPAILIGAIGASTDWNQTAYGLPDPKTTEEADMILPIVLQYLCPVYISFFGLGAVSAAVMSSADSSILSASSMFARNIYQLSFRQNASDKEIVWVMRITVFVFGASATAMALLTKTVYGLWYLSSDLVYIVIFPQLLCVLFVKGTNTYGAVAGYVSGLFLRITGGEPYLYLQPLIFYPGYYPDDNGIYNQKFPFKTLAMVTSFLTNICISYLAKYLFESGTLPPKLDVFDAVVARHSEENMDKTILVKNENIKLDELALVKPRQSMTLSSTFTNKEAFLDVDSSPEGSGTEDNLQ
ANO1 block: blocks the mouse calcium-activated chloride channel TMEM16A; HEK293 TMEM16A/YFP iodide influx fluorescence, ionomycin; hit rate 1.2% among 310,000; normalized B-score (activity score, 25-100; higher = stronger inhibition) at 10 µM; Q8BHY3; AID 588511;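 active = ratio plate-corrected score three or more library SD toward inhibition, starting fluorescence score within five deviations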;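 also: score derived from kinetic fluorescence span divided by baseline fluorescence per well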
CHT block: human CHT choline transport inhibition; Q9GZV3; CHT-expressing cells, membrane potential dye, choline response; hits give low values; B-score at 10 µM; hit rate 0.86% among 310,000; AID 488975;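 active = B-score over 3 SD under the library average, and starting fluorescence ratio not unusually high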;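 also: choline stimulus applied at its EC90 after an EC20 pre-addition; B-score computed on integrated fluorescence ratio after choline addition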
CHT inh conf: human CHT inhibition, confirmatory screen; shares compounds with CHT block; CHT-expressing cells, choline membrane potential dye; LV-to-AA substituted CHT, HEK293 cells; CHT activity remaining % of control (hits give low values), % at 10 µM; hit rate 70% among 2,400;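 active = choline transporter activity left, mean of duplicates at 10 µM, below buffer-only control mean minus 3 SD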;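 also: depolarization triggered by choline at its EC90 following an EC20 pre-addition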
HEK293 MPD ctr: counter-screen for CHT inhibitors: effect in parental HEK293 cells | membrane potential dye, choline response; active = decrease or increase beyond buffer ±3SD | shares compounds with CHT block | hit rate 4% among 2,400 | AID 493222 | membrane potential ratio readout (active if shifted either direction beyond buffer ±3SD; no single direction) at 10 µM;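 also: parental cells lack the transporter so any hit is non-specific; ratio is peak minus trough fluorescence over baseline after EC90 choline challenge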
Large screens that a line does not name were inactive (follow-up assays come after a bar, where shown). Hits are enriched below; roughly 3.4% of the tested compounds scored in any of these assays.

CCCCn1nc2cc(C(=O)NC3CCCc4ccccc43)ccc2c1OCC (configuration not stated)	CHT block -9.6 | CHT inh conf 21% | HEK293 MPD ctr inactive
CCN(CC)S(=O)(=O)c1cccc(NC(=O)COC(=O)CCC(=O)c2cccs2)c1	none
Cc1ccc(CNC(=O)C2CCC(=O)N2C(C)C)cc1 (configuration not stated)	none
CN(C)CCCN1c2ccccc2Sc2ccc(Cl)cc21	none
COc1cc(OC)c2c(-c3ccccc3)cc(=O)oc2c1C(CCN1CCCCC1)c1ccc2c(c1)OCO2 (configuration not stated)	CHT block -9.5 (no result: VIM-2 inhibitor, IMP-1 inh) | CHT inh conf 45% | HEK293 MPD ctr inactive
O=C(Nc1ccc(F)cc1)c1ccc2c(=O)n(CC3CCCO3)c(=S)[nH]c2c1 (configuration not stated)	none
Cc1ccc(Nc2nc(CSc3nnc(-c4ccc(F)cc4)n3C)cs2)cc1	CHT block -5.96 | CHT inh conf 47.9% | HEK293 MPD ctr inactive
CCOc1ccc(NC(=O)CNc2cccc(S(=O)(=O)N3CCCCCC3)c2)cc1OCC	none (no result: VIM-2 inhibitor, IMP-1 inh, CHT allo act, ANO1 block, CHT block)
O=S(Cc1ccccc1)CC(O)(c1ccccc1)c1ccccc1 (configuration not stated)	CHT block -5.1 | CHT inh conf inactive | HEK293 MPD ctr inactive
CCn1c(SCC(=O)N2CCCc3ccccc32)nc2cccnc21	none
Cc1cc(SCc2cc(=O)n3ccsc3n2)nc2ccccc12	CHT block -13 | CHT inh conf -1.4% | HEK293 MPD ctr inactive
Cc1ccc(C(=O)c2c3ccc(C(F)(F)F)cc3[n+]([O-])n2CCCN)cc1	CHT block -5.87 (no result: VIM-2 inhibitor, IMP-1 inh) | CHT inh conf 39.7% | HEK293 MPD ctr 2.6
O=C(Nc1ncc([N+](=O)[O-])s1)C1CC(=O)N(c2ccc(F)cc2)C1 (configuration not stated)	CHT block -6.7 | CHT inh conf 40% | HEK293 MPD ctr inactive
Cc1cc(C)nc(N2N=C(CSc3ccc(Cl)cc3)CC2=O)n1	CHT block -5 | CHT inh conf 42% | HEK293 MPD ctr inactive
COc1cc(/C=C2\SC(N)=NC2=O)ccc1O	none
CC(Oc1ccc(Cl)cc1Cl)C(=O)Nc1ccc(S(=O)(=O)Nc2cnc3ccccc3n2)cc1 (configuration not stated)	ANO1 block 100, CHT block -9.9 (no result: TMEM16A act) | CHT inh conf 46% | HEK293 MPD ctr inactive
CC1(C)CNC(=O)c2sc(NC(=O)c3ccccc3Cl)nc2C1	none
CCn1c(SCC(=O)Nc2cccc(OC)c2)nc2c(c1=O)SCC2	none (no result: VIM-2 inhibitor, IMP-1 inh)
COc1ccc(C(=O)c2c3ccc(C(F)(F)F)cc3[n+]([O-])n2CCCN)cc1	CHT block -6.35 (no result: VIM-2 inhibitor, IMP-1 inh) | CHT inh conf 21.5% | HEK293 MPD ctr inactive
COc1ccc(C(=O)C2CCCN(C(=O)c3noc4c3CCCC4)C2)cc1F (configuration not stated)	none | CHT inh conf 47% | HEK293 MPD ctr inactive
CC1=CC2C(C(O)CC3(C)C2CC(C)C32OCOC23COCO3)C2(C)C/C(=C\O)C(=O)C=C12 (configuration not stated)	none (no result: VIM-2 inhibitor, IMP-1 inh, CHT allo act, ANO1 block, CHT block)
CCN(CC)c1ncnc2c1[nH]c1ccccc12	CHT block -6.6 | CHT inh conf 52% | HEK293 MPD ctr inactive
CCOC(=O)c1c(CN2CCCCC2)n(C)c2cc(Br)c(O)cc12	none
Cc1cc(C)nc(N2C(=O)CC(Cc3ccc(Cl)cc3)C2=O)n1 (configuration not stated)	none
COc1cc(OC)c2c(-c3ccccc3)cc(=O)oc2c1C(CCN1CCCCC1)c1ccc(N(C)C)cc1 (configuration not stated)	CHT block -5.9 (no result: VIM-2 inhibitor, IMP-1 inh) | CHT inh conf 29% | HEK293 MPD ctr inactive
Cc1cc(Cl)ccc1OC(C)C(=O)Nc1ccc(S(=O)(=O)Nc2cnc3ccccc3n2)cc1 (configuration not stated)	ANO1 block 100, CHT block -11 | CHT inh conf 43% | HEK293 MPD ctr inactive
Oc1c(Br)cc(Br)cc1C=NCc1ccccc1	CHT block -9.85 | CHT inh conf 42.4% | HEK293 MPD ctr inactive
CCOC(=O)CNC(=O)CSc1nc(Cc2ccccc2)nc2ccccc12	CHT block -6.6 | CHT inh conf inactive | HEK293 MPD ctr inactive
CCn1c(SCC(=O)Nc2ccc(C)cc2)nc2sc3c(c2c1=O)CCN(C)C3	none
COc1ccc(N2CCN(C(=O)c3cc(-c4cccs4)nc4ccccc34)CC2)cc1	CHT block -6.1 | CHT inh conf inactive | HEK293 MPD ctr inactive
Fc1ccc(CSc2nc3ncccc3[nH]2)cc1	CHT block -6 | CHT inh conf inactive | HEK293 MPD ctr inactive
COC(=O)c1ccc2c(=O)[nH]c(COC(=O)c3c(-c4ccccc4)noc3C)nc2c1	none (no result: VIM-2 inhibitor, IMP-1 inh)
Cc1cccc(C)c1NC(=S)N1CCCN(Cc2ccc(F)cc2)C1	none
CC(C)(C)[C@H]1CCC(=O)N([C@H](CN=[N+]=[N-])Cc2ccccc2)CC1	CHT block -5.1 | CHT inh conf inactive | HEK293 MPD ctr inactive
Cc1csc(NC(=O)CSc2nnc(-c3ccoc3C)n2Cc2ccco2)n1	CHT block -5.3 | CHT inh conf inactive | HEK293 MPD ctr inactive
O=C(O)c1ccccc1C(=O)Nc1ccc(Br)c2cccnc12	none
CC(Oc1ccc(Cl)cc1Cl)C(=O)NC1=NN(c2ccccc2)C(=O)C1 (configuration not stated)	CHT block -6.3 | CHT inh conf 39% | HEK293 MPD ctr inactive
c1ccc2[nH]c(CSc3nc4ccccc4s3)nc2c1	CHT block -5.97 | CHT inh conf inactive | HEK293 MPD ctr inactive
CCn1c(C)nc2cc(C(=O)N3N=C(CCOC)CC3(O)C(F)(F)F)ccc21 (configuration not stated)	none
Cc1nc(-n2[nH]c3c(c2=O)CCCC3)[nH]c(=O)c1Cc1ccccc1	none
CC(C)(C)c1cc(C(F)(F)F)nc(SCCCNC(=O)c2ccco2)n1	CHT block -5.51 | CHT inh conf inactive | HEK293 MPD ctr inactive
CC(C)CSc1nnc2c3ccccc3n(C)c2n1	none
CCOC(=O)c1c(CN(C)C)n(-c2ccccc2)c2cc(Br)c(OC)cc12	none
CC(C)NC(=O)C1COc2ccccc2O1 (configuration not stated)	none
CCN(CC)CCCCCCCCOC(=O)c1cc(OC)c(OC)c(OC)c1	CHT block -5.37 (no result: VIM-2 inhibitor, IMP-1 inh) | CHT inh conf 19.8% | HEK293 MPD ctr inactive
